Experimental findings from ChEMBL document CHEMBL1134340, “GnRH antagonists: a new generation of long acting analogues incorporating p-ureido-phenylalanines at positions 5 and 6” (J Med Chem, 2001) are described below.

In experiment [1] the target is T1, Gonadotropin-releasing hormone receptor (Homo sapiens, UniProt P30968).
T1 sequence (P30968 whole entry): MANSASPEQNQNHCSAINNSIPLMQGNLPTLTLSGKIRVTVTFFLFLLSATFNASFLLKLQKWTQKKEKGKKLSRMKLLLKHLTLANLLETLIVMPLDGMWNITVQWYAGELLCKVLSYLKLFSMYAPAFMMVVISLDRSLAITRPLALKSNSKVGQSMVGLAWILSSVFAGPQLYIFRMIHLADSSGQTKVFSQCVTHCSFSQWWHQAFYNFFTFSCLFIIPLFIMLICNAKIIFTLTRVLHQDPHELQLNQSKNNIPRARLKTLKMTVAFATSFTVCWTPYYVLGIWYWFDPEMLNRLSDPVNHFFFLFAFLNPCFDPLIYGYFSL
Nature of the experiment: Antagonism of human GnHR receptor, determined in a reporter gene assay in HEK293 cells. It counts as functional, cell-based. The essentials: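 HEK293 cells stably expressing cloned human GnRH receptor plus luciferase reporter under LH alpha subunit promoter, plated 24 h before assay. Compound in 1% DMSO added 10 min at 37 °C, then GnRH at 3 nM final; 5 h incubation, luciferase luminescence read. Six concentrations in duplicate; blank-subtracted cps as % of GnRH control; mean of two determinations.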

For experiment [2], the target named is T1, Gonadotropin-releasing hormone receptor. Nature of the experiment: Competitive antagonism of GnRH-induced response in the reporter gene assay. The note with it: read-out: pA2 (converted). It counts as functional. The procedure, abridged:
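Same HEK293 human GnRH receptor luciferase reporter cells. Seven-point GnRH curve (10 µM to 10 pM final) run in duplicate without or with four to five increasing compound concentrations (10 min preincubation, 37 °C), then 5 h and luminescence. GnRH EC50 at each level by four-parameter logistic fit, giving pA2; mean of two determinations in duplicate.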

The species entered for a further experiment is Rattus norvegicus. Nature of the experiment: Compound was tested for inhibition of Leutenizing hormone release at 72 hours (long duration) in castrated male rat assay. The class given is functional. More on the design: concentration or dose not given beside the values. The essentials:
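Male Sprague-Dawley rats (180-200 g), castrated under ether 10 days earlier, 5 per group. 50 µg/rat given sc in 100 µL 40 mM phosphate buffer with 0.1% BSA and 0.6% DMSO; acyline run as internal standard. Tail blood taken predose and at 24, 48, 72, 96 (sometimes 120) h; plasma LH by RIA. Duration classed by >80% LH inhibition at each time.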

Where a SMILES comes first, the peptide text is derived from it. [ ]: non-standard residue; d: D form. d(hArg(Et2)) = CCN=C(NCC)NCCCC[C@@H](N)C(=O)O; hArg(Et2) = CCN=C(NCC)NCCCC[C@H](N)C(=O)O; dPhe(4-Cl) = N[C@H](Cc1ccc(Cl)cc1)C(=O)O; d2Nal = N[C@H](Cc1ccc2ccccc2c1)C(=O)O; Lys(iPr) = CC(C)NCCCC[C@H](N)C(=O)O; NMeY = CN[C@@H](Cc1ccc(O)cc1)C(=O)O; d3Pal = N[C@H](Cc1cccnc1)C(=O)O

Regarding `CCNC(=O)[C@@H]1CCCN1C(=O)[C@H](CCCCNC(C)C)NC(=O)[C@H](CC(C)C)NC(=O)[C@@H](Cc1ccc(CNC(N)=O)cc1)NC(=O)[C@H](Cc1ccc(NC(=O)[C@@H]2CC(=O)NC(=O)N2)cc1)NC(=O)[C@H](CO)NC(=O)[C@@H](Cc1cccnc1)NC(=O)[C@@H](Cc1ccc(Cl)cc1)NC(=O)[C@@H](Cc1ccc2ccccc2c1)NC(C)=O`, the IC50 in experiment [1] came to 8.8 nM. Besides, the Kb in experiment [2] is 0.631 nM.
For `CC(=O)N[C@H](Cc1ccc2ccccc2c1)C(=O)N[C@H](Cc1ccc(Cl)cc1)C(=O)N[C@H](Cc1cccnc1)C(=O)N[C@@H](CO)C(=O)N[C@@H](Cc1ccc(NC(=O)[C@@H]2CC(=O)NC(=O)N2)cc1)C(=O)N[C@H](Cc1ccc(NC(=O)[C@@H]2CC(=O)NC(=O)N2)cc1)C(=O)N[C@@H](CC(C)C)C(=O)N[C@@H](CCCCNC(C)C)C(=O)N1CCC[C@H]1C(=O)N[C@H](C)C(N)=O`, half-maximal inhibition in experiment [1] (IC50) required 10.8 nM. In experiment [2], the Kb is 1 nM.
As to `CC(=O)Nc1ccc(C[C@@H](NC(=O)[C@H](Cc2ccc(CNC(=O)[C@@H]3CC(=O)NC(=O)N3)cc2)NC(=O)[C@H](CO)NC(=O)[C@@H](Cc2cccnc2)NC(=O)[C@@H](Cc2ccc(Cl)cc2)NC(=O)[C@@H](Cc2ccc3ccccc3c2)NC(C)=O)C(=O)N[C@@H](CC(C)C)C(=O)N[C@@H](CCCCNC(C)C)C(=O)N2CCC[C@H]2C(=O)N[C@H](C)C(N)=O)cc1` [listing 1 of 2 here], half-maximal inhibition in experiment [1] (IC50) was put at 7.9 nM. In addition, the Kb in experiment [2] was 0.316 nM.
`CCNC(=O)[C@@H]1CCCN1C(=O)[C@H](CCCCNC(C)C)NC(=O)[C@H](CC(C)C)NC(=O)[C@@H](Cc1ccc(NC(N)=O)cc1)NC(=O)[C@H](Cc1ccc(NC(=O)[C@@H]2CC(=O)NC(=O)N2)cc1)NC(=O)[C@H](CO)NC(=O)[C@@H](Cc1cccnc1)NC(=O)[C@@H](Cc1ccc(Cl)cc1)NC(=O)[C@@H](Cc1ccc2ccccc2c1)NC(C)=O` returned an Inhibition in the experiment filed under Rattus norvegicus greater than 80%.
As for `CC(=O)NCc1ccc(C[C@@H](NC(=O)[C@H](Cc2ccc(NC(=O)[C@@H]3CC(=O)NC(=O)N3)cc2)NC(=O)[C@H](CO)NC(=O)[C@@H](Cc2cccnc2)NC(=O)[C@@H](Cc2ccc(Cl)cc2)NC(=O)[C@@H](Cc2ccc3ccccc3c2)NC(C)=O)C(=O)N[C@@H](CC(C)C)C(=O)N[C@@H](CCCCNC(C)C)C(=O)N2CCC[C@H]2C(=O)N[C@H](C)C(N)=O)cc1`, in experiment [1], 9.5 nM corresponded to half-maximal inhibition (IC50). Besides, in experiment [2], the Kb was 1 nM.
The like results for `CC(=O)N[C@H](Cc1ccc2ccccc2c1)C(=O)N[C@H](Cc1ccc(Cl)cc1)C(=O)N[C@H](Cc1cccnc1)C(=O)N[C@@H](CO)C(=O)N(C)[C@@H](Cc1ccc(O)cc1)C(=O)N[C@H](CC(N)=O)C(=O)N[C@@H](CC(C)C)C(=O)N[C@@H](CCCCNC(C)C)C(=O)N1CCC[C@H]1C(=O)N[C@H](C)C(N)=O` [ABARELIX] (Ac-[d2Nal][dPhe(4-Cl)][d3Pal]S[NMeY][dN]L[Lys(iPr)]P[dA]-NH2) were, in that order, 3.5 nM and 0.794 nM.
`CC(=O)NCc1ccc(C[C@@H](NC(=O)[C@H](Cc2ccc(NC(=O)[C@H]3CC(=O)NC(=O)N3)cc2)NC(=O)[C@H](CO)NC(=O)[C@@H](Cc2cccnc2)NC(=O)[C@@H](Cc2ccc(Cl)cc2)NC(=O)[C@@H](Cc2ccc3ccccc3c2)NC(C)=O)C(=O)N[C@@H](CC(C)C)C(=O)N[C@@H](CCCCNC(C)C)C(=O)N2CCC[C@H]2C(=O)N[C@H](C)C(N)=O)cc1` [listing 1 of 2 here]: the IC50 in experiment [1] worked out at 7 nM. Moreover, the Kb in experiment [2] was 1.58 nM.
In experiment [1], `CNC(=O)NCc1ccc(C[C@@H](NC(=O)[C@H](Cc2ccc(NC(=O)[C@@H]3CC(=O)NC(=O)N3)cc2)NC(=O)[C@H](CO)NC(=O)[C@@H](Cc2cccnc2)NC(=O)[C@@H](Cc2ccc(Cl)cc2)NC(=O)[C@@H](Cc2ccc3ccccc3c2)NC(C)=O)C(=O)N[C@@H](CC(C)C)C(=O)N[C@@H](CCCCNC(C)C)C(=O)N2CCC[C@H]2C(=O)N[C@H](C)C(N)=O)cc1` gave an IC50 of 7.9 nM. In experiment [2], the Kb was 0.794 nM.
Take `CC(=O)NCc1ccc(C[C@@H](NC(=O)[C@H](Cc2ccc(NC(=O)[C@H]3CC(=O)NC(=O)N3)cc2)NC(=O)[C@H](CO)NC(=O)[C@@H](Cc2cccnc2)NC(=O)[C@@H](Cc2ccc(Cl)cc2)NC(=O)[C@@H](Cc2ccc3ccccc3c2)NC(C)=O)C(=O)N[C@@H](CC(C)C)C(=O)N[C@@H](CCCCNC(C)C)C(=O)N2CCC[C@H]2C(=O)N[C@H](C)C(N)=O)cc1` [listing 2 of 2 here]: in the experiment filed under Rattus norvegicus, the Inhibition is greater than 80%.
Take `CC(=O)Nc1ccc(C[C@@H](NC(=O)[C@H](Cc2ccc(NC(=O)c3cc(=O)[nH]c(=O)[nH]3)cc2)NC(=O)[C@H](CO)NC(=O)[C@@H](Cc2cccnc2)NC(=O)[C@@H](Cc2ccc(Cl)cc2)NC(=O)[C@@H](Cc2ccc3ccccc3c2)NC(C)=O)C(=O)N[C@@H](CC(C)C)C(=O)N[C@@H](CCCCNC(C)C)C(=O)N2CCC[C@H]2C(=O)N[C@H](C)C(N)=O)cc1`: the midpoint of inhibition in experiment [1], the IC50, lay at 10.7 nM.
Turning to `CC(=O)N[C@H](Cc1ccc2ccccc2c1)C(=O)N[C@H](Cc1ccc(Cl)cc1)C(=O)N[C@H](Cc1cccnc1)C(=O)N[C@@H](CO)C(=O)N[C@@H](Cc1ccc(NC(=O)[C@@H]2CC(=O)NC(=O)N2)cc1)C(=O)N[C@H](Cc1ccc(NC(N)=O)cc1)C(=O)N[C@@H](CC(C)C)C(=O)N[C@@H](CCCCNC(C)C)C(=O)N1CCC[C@H]1C(=O)N[C@@H](C)CO`, the Inhibition in the experiment filed under Rattus norvegicus is on record as greater than 80%.
Take `CC(=O)N[C@H](Cc1ccc2ccccc2c1)C(=O)N[C@H](Cc1ccc(Cl)cc1)C(=O)N[C@H](Cc1cccnc1)C(=O)N[C@@H](CO)C(=O)N[C@@H](Cc1ccc(NC(=O)[C@@H]2CC(=O)NC(=O)N2)cc1)C(=O)N[C@H](Cc1ccc(CNC(N)=O)cc1)C(=O)N[C@@H](CC(C)C)C(=O)N[C@@H](CCCCNC(C)C)C(=O)N1CCC[C@H]1C(=O)N[C@H](C)C(N)=O`: in experiment [1], it took 5.6 nM to reach half-maximal inhibition (IC50). In addition, the Kb in experiment [2] was 1.26 nM.
For `CC(=O)Nc1ccc(C[C@@H](NC(=O)[C@H](Cc2ccc(CNC(=O)[C@@H]3CC(=O)NC(=O)N3)cc2)NC(=O)[C@H](CO)NC(=O)[C@@H](Cc2cccnc2)NC(=O)[C@@H](Cc2ccc(Cl)cc2)NC(=O)[C@@H](Cc2ccc3ccccc3c2)NC(C)=O)C(=O)N[C@@H](CC(C)C)C(=O)N[C@@H](CCCCNC(C)C)C(=O)N2CCC[C@H]2C(=O)N[C@H](C)C(N)=O)cc1` [listing 2 of 2 here], in the experiment filed under Rattus norvegicus, the Inhibition was greater than 80%.
With `CC(=O)N[C@H](Cc1ccc2ccccc2c1)C(=O)N[C@H](Cc1ccc(Cl)cc1)C(=O)N[C@H](Cc1cccnc1)C(=O)N[C@@H](CO)C(=O)N[C@@H](Cc1ccc(NC(=O)[C@H]2CC(=O)NC(=O)N2)cc1)C(=O)N[C@H](Cc1ccc(CNC(N)=O)cc1)C(=O)N[C@@H](CC(C)C)C(=O)N[C@@H](CCCCNC(C)C)C(=O)N1CCC[C@H]1C(=O)N[C@H](C)C(N)=O`, the IC50 in experiment [1] came out at 7.7 nM.
In turn, `CCN=C(NCC)NCCCC[C@H](NC(=O)[C@H](CC(C)C)NC(=O)[C@@H](CCCCNC(=NCC)NCC)NC(=O)[C@H](Cc1ccc(O)cc1)NC(=O)[C@H](CO)NC(=O)[C@@H](Cc1cccnc1)NC(=O)[C@@H](Cc1ccc(Cl)cc1)NC(=O)[C@@H](Cc1ccc2ccccc2c1)NC(C)=O)C(=O)N1CCC[C@H]1C(=O)N[C@H](C)C(N)=O` [GANIRELIX ACETATE] (Ac-[d2Nal][dPhe(4-Cl)][d3Pal]SY[d(hArg(Et2))]L[hArg(Et2)]P[dA]-NH2) had an IC50 in experiment [1] of 3.6 nM. Further, the Kb in experiment [2] is 0.501 nM.
`CC(=O)N[C@H](Cc1ccc2ccccc2c1)C(=O)N[C@H](Cc1ccc(Cl)cc1)C(=O)N[C@H](Cc1cccnc1)C(=O)N[C@@H](CO)C(=O)N[C@@H](Cc1ccc(NC(=O)[C@@H]2CC(=O)NC(=O)N2)cc1)C(=O)N[C@H](Cc1cccnc1)C(=O)N[C@@H](CC(C)C)C(=O)N[C@@H](CCCCNC(C)C)C(=O)N1CCC[C@H]1C(=O)N[C@H](C)C(N)=O` showed an IC50 in experiment [1] of 2.8 nM. In experiment [2], the Kb was 2 nM.
On to `CC(=O)N[C@H](Cc1ccc2ccccc2c1)C(=O)N[C@H](Cc1ccc(Cl)cc1)C(=O)N[C@H](Cc1cccnc1)C(=O)N[C@@H](CO)C(=O)N[C@@H](Cc1ccc(NC(=O)[C@@H]2CC(=O)NC(=O)N2)cc1)C(=O)N[C@H](Cc1ccc2ccccc2c1)C(=O)N[C@@H](CC(C)C)C(=O)N[C@@H](CCCCNC(C)C)C(=O)N1CCC[C@H]1C(=O)N[C@H](C)C(N)=O`, for which the IC50 in experiment [1] is 13 nM.
In turn, `CC(=O)Nc1ccc(C[C@H](NC(=O)[C@H](CO)NC(=O)[C@@H](Cc2cccnc2)NC(=O)[C@@H](Cc2ccc(Cl)cc2)NC(=O)[C@@H](Cc2ccc3ccccc3c2)NC(C)=O)C(=O)N[C@H](Cc2ccc(CNC(N)=O)cc2)C(=O)N[C@@H](CC(C)C)C(=O)N[C@@H](CCCCNC(C)C)C(=O)N2CCC[C@H]2C(=O)N[C@H](C)C(N)=O)cc1` came in with an IC50 in experiment [1] of 6.4 nM. Further, the Kb in experiment [2] is 0.631 nM.
Taken in the same sequence, the figures for `CC(=O)N[C@H](Cc1ccc2ccccc2c1)C(=O)N[C@H](Cc1ccc(Cl)cc1)C(=O)N[C@H](Cc1cccnc1)C(=O)N[C@@H](CO)C(=O)N[C@@H](Cc1ccc(NC(=O)[C@@H]2CC(=O)NC(=O)N2)cc1)C(=O)N[C@H](CCCNC(N)=O)C(=O)N[C@@H](CC(C)C)C(=O)N[C@@H](CCCCNC(C)C)C(=O)N1CCC[C@H]1C(=O)N[C@H](C)C(N)=O` were 5.8 nM and 0.794 nM.
